Laboratory results published in ChEMBL document CHEMBL1932986, “Synthesis and in vitro antimycobacterial activity of compounds derived from (R)- and (S)-2-amino-1-butanol - The crucial role of the configuration” (Eur J Med Chem, 2012).

Assays:
Micrococcus luteus [1] = experiment: Antibacterial activity against Micrococcus luteus ATCC 9631 at 4 mg/ml after 24 hrs by agar diffusion test; assay type: functional, organism-based
Outline: (§1)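 Agar diffusion: bacteria grown 24 h at 37 °C on nutrient agar; wells cut in the seeded agar are filled with compound solution in DMSO. Read-out is the diameter of the clear zone around the application point.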

Micrococcus luteus [2] = experiment: Antibacterial activity against Micrococcus luteus ATCC 9631 at 20 mg/ml after 24 hrs by agar diffusion test; assay type: functional, organism-based; outline: as §1
Bacillus mycoides [3] = experiment: Antibacterial activity against Bacillus mycoides DSMZ 274 at 20 mg/ml after 24 hrs by agar diffusion test; assay type: functional, organism-based; outline: as §1
Bacillus [4] = experiment: Antibacterial activity against Bacillus idosus B 241 at 4 mg/ml after 24 hrs by agar diffusion test; assay type: functional, organism-based; outline: as §1
Bacillus mycoides [5] = experiment: Antibacterial activity against Bacillus mycoides DSMZ 274 at 4 mg/ml after 24 hrs by agar diffusion test; assay type: functional, organism-based; outline: as §1
Acinetobacter johnsonii [6] = experiment: Antibacterial activity against Acinetobacter johnsonii ATCC 17909 at 4 mg/ml after 24 hrs by agar diffusion test; assay type: functional; outline: as §1
Bacillus subtilis [7] = experiment: Antibacterial activity against Bacillus subtilis ATCC 6633 at 4 mg/ml after 24 hrs by agar diffusion test; assay type: functional, organism-based; outline: as §1
Micrococcus luteus [8] = experiment: Antibacterial activity against Sarcina lutea ATCC 9341 at 4 mg/ml after 24 hrs by agar diffusion test; assay type: functional, organism-based; outline: as §1
Acinetobacter johnsonii [9] = experiment: Antibacterial activity against Acinetobacter johnsonii ATCC 17909 at 20 mg/ml after 24 hrs by agar diffusion test; assay type: functional; outline: as §1
Priestia megaterium [10] = experiment: Antibacterial activity against Bacillus megaterium NRRL 1353895 at 4 mg/ml after 24 hrs by agar diffusion test; assay type: functional, organism-based; outline: as §1
Micrococcus luteus [11] = experiment: Antibacterial activity against Sarcina lutea ATCC 9341 at 20 mg/ml after 24 hrs by agar diffusion test; assay type: functional, organism-based; outline: as §1
Bacillus cereus [12] = experiment: Antibacterial activity against Bacillus cereus ATCC 11778 at 4 mg/ml after 24 hrs by agar diffusion test; assay type: functional, organism-based; outline: as §1
Priestia megaterium [13] = experiment: Antibacterial activity against Bacillus megaterium NRRL 1353895 at 20 mg/ml after 24 hrs by agar diffusion test; assay type: functional, organism-based; outline: as §1
Bacillus [14] = experiment: Antibacterial activity against Bacillus idosus B 241 at 20 mg/ml after 24 hrs by agar diffusion test; assay type: functional, organism-based; outline: as §1
Bacillus cereus [15] = experiment: Antibacterial activity against Bacillus cereus ATCC 11778 at 20 mg/ml after 24 hrs by agar diffusion test; assay type: functional, organism-based; outline: as §1
Bacillus subtilis [16] = experiment: Antibacterial activity against Bacillus subtilis ATCC 6633 at 20 mg/ml after 24 hrs by agar diffusion test; assay type: functional, organism-based; outline: as §1

GENTAMICIN
inhibition zone (IZ) (Micrococcus luteus [1]): 28 mm | inhibition zone (IZ) (Micrococcus luteus [2]): 38 mm | inhibition zone (IZ) (Bacillus mycoides [3]): 32 mm | inhibition zone (IZ) (Bacillus [4]): 29 mm | inhibition zone (IZ) (Bacillus mycoides [5]): 28 mm | inhibition zone (IZ) (Acinetobacter johnsonii [6]): 31 mm | inhibition zone (IZ) (Bacillus subtilis [7]): 27 mm | inhibition zone (IZ) (Micrococcus luteus [8]): 28 mm | inhibition zone (IZ) (Acinetobacter johnsonii [9]): 39 mm | inhibition zone (IZ) (Priestia megaterium [10]): 30 mm | inhibition zone (IZ) (Micrococcus luteus [11]): 34 mm | inhibition zone (IZ) (Bacillus cereus [12]): 26 mm | inhibition zone (IZ) (Priestia megaterium [13]): 36 mm | inhibition zone (IZ) (Bacillus [14]): 35 mm | inhibition zone (IZ) (Bacillus cereus [15]): 29 mm | inhibition zone (IZ) (Bacillus subtilis [16]): 30 mm
